{"data": "Measurements pooled from the literature", "target": "Calcium/calmodulin-dependent protein kinase kinase 2 (CAMKK2, Homo sapiens, UniProt Q96RR4)", "note": "Each line is one published result; the experiments were not run side by side."}
{"SMILES": "Cc1nn(C)cc1-c1nc2c(N3CCN(Cc4ccc(Cl)cc4)CC3)c(Cl)cnc2[nH]1", "observed": "binding", "technique": "competition with immobilised ligand", "concentration": "1 µM", "endpoint": "remaining binding", "result": "100%"}
{"SMILES": "Cn1cncc1[C@](O)(COc1ccc(C#N)cc1-c1ccc(OC(F)(F)F)cc1)c1ccc(C#N)cc1", "observed": "cell-free assay", "technique": "competition with immobilised ligand", "concentration": "1 µM", "endpoint": "remaining binding", "result": "100%"}
{"SMILES": "Nc1ncc(-c2nc(N3CCOCC3)nc(N3CCOCC3)n2)c(C(F)F)n1", "observed": "binding", "technique": "competition with immobilised ligand", "concentration": "10 µM", "endpoint": "remaining binding", "result": "65%"}
{"SMILES": "N#CC1(c2ccccn2)CCN(Cc2cc(C(=O)O)c(=O)n3ccccc23)CC1", "observed": "cell-free assay", "technique": "competition with immobilised ligand", "concentration": "1 µM", "endpoint": "remaining binding", "result": "100%"}
{"SMILES": "CC(C)(C)c1cc(C=C(C#N)C#N)cc(Br)c1O", "observed": "enzyme activity", "action": "inhibitor", "concentration": "0.5 µM", "endpoint": "remaining activity", "result": "92.5%"}
{"SMILES": "Cn1cc(-c2cccc(N3CCc4c(sc5c4CC(C)(C)C5)C3=O)c2CO)cc(Nc2ccncn2)c1=O", "observed": "enzyme activity", "action": "inhibitor", "concentration": "1 µM", "endpoint": "inhibition", "result": "-7%"}
{"SMILES": "O=c1[nH]c2ccccc2n1C1CCN(Cc2ccc(-c3[nH]c4cc5ncnc5cc4nc3-c3ccccc3)cc2)CC1", "observed": "cell-free assay", "concentration": "0.5 µM", "endpoint": "remaining signal", "result": "112%"}
{"SMILES": "COc1ncccc1-c1cnn2ccc(N3CCN(C(=O)OC(C)C)CC3)nc12", "observed": "binding", "technique": "competition with immobilised ligand", "concentration": "1 µM", "endpoint": "remaining binding", "result": "88%"}
